Experimental data taken from ChEMBL document CHEMBL3864128, “Syntheses of new 3-thiazolyl coumarin derivatives, in vitro α-glucosidase inhibitory activity, and molecular modeling studies” (Eur J Med Chem, 2016).

Test: Inhibition of alpha-glucosidase (unknown origin) using PNP glycoside as substrate preincubated for 30 mins followed by substrate addition after 60 mins by spectrophotometric analysis
Parameters: species or system Homo sapiens
Summary of the method: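 Enzyme activity run in 50 mM phosphate buffer, pH 6.8, containing 5% v/v DMSO. Inhibitors pre-incubated with enzyme 30 min at 37 °C, then PNP glycoside substrate added and reaction run 60 min at 37 °C. Absorbance read at 400 nm. Triplicate runs at five concentrations spanning the IC50 estimated in a first round; means adopted.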

SMILES | IC50 [µM]
CC(C)(C)c1ccc(C(=O)Nn2c(-c3cc4ccccc4oc3=O)cs/c2=N\c2ccc(Cl)c(Cl)c2)cc1 | 0.78
COc1ccc(/N=c2\scc(-c3cc4ccccc4oc3=O)n2NC(=O)c2ccccc2)cc1 | 6.5
COc1ccc(/N=c2\scc(-c3cc4ccccc4oc3=O)n2NC(=O)c2ccc(C(C)(C)C)cc2)cc1 | 1.4
COc1ccc(/N=c2\scc(-c3cc4ccccc4oc3=O)n2NC(=O)c2ccccc2O)cc1 | 1.1
O=C(Nn1c(-c2cc3ccccc3oc2=O)cs/c1=N\c1cccc(Br)c1)c1ccccc1O | 4.06
COc1ccc(C(=O)Nn2c(-c3cc4ccccc4oc3=O)cs/c2=N\c2ccc(Cl)c(Cl)c2)c(OC)c1 | 2.5
COc1ccc(/N=c2\scc(-c3cc4ccccc4oc3=O)n2NC(=O)c2ccc(OC)cc2OC)cc1 | 7.4
COc1ccc(/N=c2\scc(-c3cc4ccccc4oc3=O)n2NC(=O)c2ccccc2OC)cc1 | 16.2
O=C(Nn1c(-c2cc3ccccc3oc2=O)cs/c1=N\c1ccc(Cl)c(Cl)c1)c1ccccc1O | 0.12
COc1ccc(/N=c2\scc(-c3cc4ccccc4oc3=O)n2NC(=O)c2cc(OC)cc(OC)c2)cc1 | 8.1
COc1cc(OC)cc(C(=O)Nn2c(-c3cc4ccccc4oc3=O)cs/c2=N\c2cccc(Br)c2)c1 | 9.19
COc1ccc(/N=c2\scc(-c3cc4ccccc4oc3=O)n2NC(=O)c2ccc(OC)cc2)cc1 | 3.6
COc1ccc(/N=c2\scc(-c3cc4ccccc4oc3=O)n2NC(=O)c2ccc(Br)cc2)cc1 | 9.45
COc1ccc(/N=c2\scc(-c3cc4ccccc4oc3=O)n2NC(=O)c2ccc(C)cc2C)cc1 | 2.9
